In ChEMBL document CHEMBL1151925, “Design and synthesis of enediyne-peptide conjugates and their inhibiting activity against chymotrypsin” (Bioorg Med Chem, 2009):
Calls of active or inactive are those of the source. The rule behind the calls is not given here.

Legend:
[1] = Inhibition of alpha-chymotrypsin assessed as decrease in proteolysis of BSA at 10.23 uM to 40.9 uM by Lowry method
Summary of the method: (§1)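 BSA (1 mg/ml stock) in 0.01 M phosphate buffer digested with chymotrypsin (1 mg/ml solution) at 38 °C for a set time, free enzyme or enzyme preincubated with inhibitor at three concentrations. Undigested BSA precipitated with 4% trichloroacetic acid and removed by centrifugation. Hydrolysed products in the supernatant quantified by Lowry method and compared with the uninhibited control.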

[2] = Inhibition of alpha-chymotrypsin assessed as decrease in proteolysis of BSA at 1 mg/ml after 60 mins by SDS-PAGE
Summary of the method: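 Chymotrypsin digestion of BSA (1 mg/ml stock) in 0.01 M phosphate buffer at 38 °C, with free enzyme or enzyme preincubated with inhibitor. Digestion fragments resolved by SDS–PAGE with Coomassie Brilliant Blue staining. Loss of the intact BSA band and appearance of hydrolysed fragments were scored.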

[3] = Inhibition of alpha-chymotrypsin assessed as decrease in proteolysis of BSA at 80 uM to 320 uM by Lowry method; summary of the method: as §1
[4] = Inhibition of alpha-chymotrypsin by Lineweaver-Burke plot analysis
Summary of the method: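 Chymotrypsin kinetics followed by UV-vis using N-benzoyl tyrosine ethyl ester substrate at 169–340 µM in 80 mM Tris HCl, pH 7.8, with CaCl2. Inhibitor varied across several concentrations. Reciprocal initial rate plotted against reciprocal substrate concentration (Lineweaver–Burk) to assign inhibition type and derive Ki.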

[5] = Inhibition of alpha-chymotrypsin assessed as decrease in proteolysis of BSA at 4.6 uM to 7.7 uM by Lowry method; summary of the method: as §1
[6] = Inhibition of alpha-chymotrypsin assessed as decrease in proteolysis of BSA at 8.5 uM to 34 uM by Lowry method; summary of the method: as §1
[7] = Inhibition of alpha-chymotrypsin assessed as decrease in proteolysis of BSA at 93 uM to 372 uM by Lowry method; summary of the method: as §1
[8] = Inhibition of alpha-chymotrypsin assessed as decrease in proteolysis of BSA at 5.9 uM to 35 uM by Lowry method; summary of the method: as §1

| Compound | Activity [2] | Ki [4] [µM] | other results |
| --- | --- | --- | --- |
| CC(C)(C)OC(=O)N[C@@H](Cc1ccccc1)C(=O)OCC(=O)N1CC#C/C=C\C#CCC1 | Active | – | Activity [1]: Active |
| CC(C)(C)OC(=O)N[C@@H](Cc1ccccc1)C(=O)N1CCc2ccccc2C1 | inactive | – | Activity [3]: inactive |
| CC(C)(C)OC(=O)N[C@@H](Cc1ccccc1)C(=O)N1CC#Cc2ccccc2C#CCC1 | Active | 3 | Activity [5]: Active |
| C[C@H](NC(=O)OC(C)(C)C)C(=O)N[C@@H](Cc1ccccc1)C(=O)NCCC#Cc1ccccc1C#CC=O | Active | 12 | Activity [6]: Active |
| CC(C)(C)OC(=O)N[C@@H](Cc1ccccc1)C(=O)OCC(=O)N1CCCCC1 | inactive | – | Activity [7]: inactive |
| CC(C)(C)OC(=O)N[C@@H](Cc1ccccc1)C(=O)OCC(=O)N1CC#Cc2ccccc2C#CCC1 | Active | 30 | Activity [8]: Active |
